Source: PubChem (several laboratories)
MC4R ag barr – MC4R agonists recruiting beta-arrestin, primary screen, cell-based, luminescence, agonist arm of biased-ligand search; Melanocortin receptor 4 (Homo sapiens), P32245; U2OS MC4R beta-arrestin complementation; percent of melanotan II response, DMSO zero; activation, % at 8.9 µM; 360,000 tested, 0.98% active;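 active = activation above a per-plate cutoff, the mean activation of sample wells on that plate plus 3 SD, cut at about 8% in these data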
Target sequence (P32245 whole entry, looked up): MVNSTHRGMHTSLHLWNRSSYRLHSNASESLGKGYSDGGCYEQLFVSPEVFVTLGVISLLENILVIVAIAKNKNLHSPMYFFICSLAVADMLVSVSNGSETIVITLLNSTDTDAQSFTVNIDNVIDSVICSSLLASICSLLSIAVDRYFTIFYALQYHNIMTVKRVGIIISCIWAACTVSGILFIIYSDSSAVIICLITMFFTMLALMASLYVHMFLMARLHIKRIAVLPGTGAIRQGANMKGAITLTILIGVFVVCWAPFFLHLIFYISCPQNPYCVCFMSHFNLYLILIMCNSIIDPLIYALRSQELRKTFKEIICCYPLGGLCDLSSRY
SMARCA2 act – SMARCA2 (BRM) function activators, primary screen, cell-based, luminescence, high throughput; MG213 cells, MMTV-luciferase reporter, dexamethasone, overnight; activation, % at 9.1 µM; 370,000 tested, 1% active; in the data active = activation above about 7.8%
MC4R antagonist – MC4R antagonists of cAMP signaling, primary screen, cell-based, TR-FRET, antagonist arm of biased-ligand search. inhibition, % at 6.5 µM. 360,000 tested, 0.48% active. Melanocortin receptor 4 (Homo sapiens), P32245. MC4R-expressing cells, MTII-stimulated cAMP, LANCE TR-FRET;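 active = inhibition above its plate's cutoff, the mean of tested wells on that plate plus 3 SD, cut at about 29% in these data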
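material = U2OS cells stably expressing human melanocortin 4 receptor (MC4R) | also added = Melanotan II challenge | dosing = single nominal compound dose of 6.5 µM | detection = TR-FRET with Eu-cAMP and labeled anti-cAMP, 671 nm | replication = singlicate | timing = compound 30 min, challenge 1 h, detection 1 h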
CFTR F508del cor – F508del CFTR correction, initial screen, CFBE line, single point; 350,000 tested, 0.36% active; AID 720511, 2013; CFBE cells, YFP halide quenching; stimulated with forskolin plus potentiator P3; % fluorescence drop versus neutral controls; activity (quench increase), % at 7.58 µM;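 active = mean added fluorescence quench of at least 8% versus neutral control, with both replicates also reaching 8%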;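 also: cells transiently co-express mutant CFTR-F508del with the halide-sensitive YFP; corrector assay measuring rescue of mutant channel to the surface after 24 h compound exposure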
Each line names hits and unclear results; the compound was inactive in the other large screens. Shown are actives, neighbours in structure and some others; about 2.1% of the full set was active somewhere.

CC(=O)Nc1cc(-c2ccc(CO)cc2)cn2c(-c3ccc(F)c(Cl)c3)cnc12	MC4R ag barr 9.1
CCOC(=O)N1CCN(C(=O)c2ccccc2NC(=O)c2ccc(F)cc2)CC1	MC4R ag barr 8.4
Nc1nc(N)nc(-c2cc(F)ccc2O)n1	SMARCA2 act 7.9
O=C(/C=C/c1ccco1)NC(=S)Nc1nc(-c2ccc3ccccc3c2)cs1	CFTR F508del cor 12
CCOC(=O)Cn1c(=O)oc2cc(S(=O)(=O)N3CCCc4ccccc43)ccc21	MC4R antagonist 30
CC(=O)c1cc(C#N)c(NCc2ccccc2)nc1C	none
Nc1ccn([C@@H]2O[C@H](C(=O)NCC(F)(F)F)[C@@H](O)[C@H]2O)c(=O)n1	CFTR F508del cor 10 (no result: MC4R ag barr, MC4R antagonist)
Brc1ccc(Nc2nc(-c3cccnc3)cs2)cc1	none
C[C@H]1CN([C@@H](C)CO)C(=O)c2cc(NC(=O)Cn3cnnn3)ccc2O[C@H]1CN(C)Cc1ccncc1	none (no result: MC4R ag barr, SMARCA2 act, MC4R antagonist)
C=CC[C@@H](CC(=O)N(CCO)Cc1ccccc1)C(=O)N[C@H](COC(=O)[C@@H](CC=C)CC(=O)OC(C)(C)C)Cc1ccccc1	MC4R ag barr 9.3
COc1ccccc1CNC(=O)C[C@@H]1C[C@@H]2c3cc(NS(C)(=O)=O)ccc3O[C@@H]2[C@@H](CO)O1	none (no result: MC4R ag barr, SMARCA2 act, MC4R antagonist)
CC(C)(C)c1ccccc1NC(=O)CN1C(=O)NC2(CCCCCC2)C1=O	CFTR F508del cor 30
O=C(COC(=O)CCc1c[nH]c2ccccc12)Nc1ccc([N+](=O)[O-])cc1	MC4R ag barr 8.6 (no result: CFTR F508del cor)
CCN(CC)C(=S)SCC(=O)Nc1ccc(S(N)(=O)=O)cc1	none
CCOC(=O)C(C)On1c(-c2ccccc2)nc2ccc([N+](=O)[O-])cc21 (configuration not stated)	none (no result: CFTR F508del cor)
CCc1ccc(C(=O)CN2C(=O)NC3(CCCCCC3)C2=O)cc1	SMARCA2 act 7.9
COc1ccc(OCC(=O)Nc2ccc3oc(-c4ccncc4)nc3c2)cc1	none
CSc1cccc(NC(=O)Nc2nc3c(C)cccc3s2)c1	MC4R ag barr 9.1
Nc1ccccc1SCc1c(Cl)cccc1Cl	MC4R ag barr 8.5
C#CCOCCOCCOCCNc1nc(N2CCN(C(=O)CCCCCCCCCCNC(=O)[C@H]([C@@H](C)CC)n3cc(CCCCN=C(N)N)nn3)CC2)nc(N2CCN(C(=O)CCCCCCCCCCNC(=O)[C@H](CO)n3cc(CCCCCN)nn3)CC2)n1	MC4R antagonist 32 (no result: SMARCA2 act, CFTR F508del cor)
O=C(CC1CC1)Nc1ccc2c(c1)[C@H]1C[C@@H](CC(=O)N3CCc4ccccc4C3)O[C@H](CO)[C@H]1O2	none (no result: MC4R ag barr, SMARCA2 act, MC4R antagonist)
CC(=O)c1ccc(NC(=O)CN2c3cccc4cccc(c34)S2(=O)=O)cc1	none
C[C@H](CO)N1C[C@H](C)[C@H](CN(C)S(=O)(=O)c2ccc(F)cc2)Oc2c(NC(=O)NC3CCCCC3)cccc2C1=O	none (no result: MC4R ag barr, SMARCA2 act, MC4R antagonist)
Cc1noc(C)c1S(=O)(=O)Nc1ccc2c(c1)C(=O)N([C@@H](C)CO)C[C@H](C)[C@@H](CN(C)C(=O)Nc1ccc(F)cc1)OCCCC[C@@H](C)O2	none (no result: MC4R ag barr, SMARCA2 act, MC4R antagonist)
CCOC(=O)c1cc2c(=O)n3ccccc3nc2n(C(C)C)c1=NC(=O)c1ccco1	none
COc1ccc(-c2nc(CCl)cs2)cc1OC	none
C[C@@H]1CCCCO[C@@H](CN(C)Cc2ccc(C(=O)O)cc2)[C@H](C)CN([C@@H](C)CO)C(=O)c2cc(NC(=O)Nc3ccc(F)cc3)ccc2O1	none (no result: MC4R ag barr, SMARCA2 act, MC4R antagonist)
O=C(COC(=O)/C=C/c1ccccc1[N+](=O)[O-])Nc1ccc(OCc2ccccc2)cc1	MC4R ag barr 9.2 (no result: CFTR F508del cor)
C=C1C(=O)[C@]23C[C@H]1CC[C@H]2[C@]1(C)[C@@H](OC(C)=O)CC[C@@](C)(C(=O)O)[C@H]1C[C@@H]3OC(C)=O	SMARCA2 act 7.9 (no result: MC4R ag barr, MC4R antagonist)
Cc1ccc(OCC(=O)Nc2ccc(O)c(-c3nc4ccccc4o3)c2)cc1	MC4R ag barr 8.6 (no result: CFTR F508del cor)
COc1ccc(O)c(/C=C2/SC(=S)N(Cc3ccccc3)C2=O)c1	none
Cc1cccc(Oc2cnn(C(C)(C)C)c(=O)c2Cl)c1	MC4R ag barr 8.8 (no result: CFTR F508del cor)
COc1ccc2c(c1)sc(N)[n+]2Cc1cc(C)cc2cccnc12	CFTR F508del cor 11.0
O=C(NCC1CC1)Nc1cccc(Cl)c1	none
C/C=C/c1ccc([C@H]2[C@@H](CO)N(C(=O)c3cnccn3)C23CN(C(=O)CC)C3)cc1	none (no result: MC4R ag barr, SMARCA2 act, MC4R antagonist)
CC(C)Cc1cc(C(=O)Nc2cccnc2)no1	SMARCA2 act 7.9
O=C(N/N=C/C=C/c1ccco1)c1cnccn1	none
COc1ccc(/C=N/NC(=O)c2ccco2)cc1Cn1nc(C)cc1C	none (no result: CFTR F508del cor)
C[C@@H]1CN([C@@H](C)CO)C(=O)c2cc(C3=CCCCC3)cnc2O[C@H]1CN(C)S(=O)(=O)c1cn(C)cn1	none (no result: MC4R ag barr, SMARCA2 act, MC4R antagonist)
Cc1ccccc1CNC(=O)CN(c1cccc([N+](=O)[O-])c1)S(C)(=O)=O	MC4R antagonist 30.3
C/C(N)=C(/C#N)C(=O)CSc1nnc(Cc2ccccc2F)n1N	none
CCOC(=O)c1cc(C#N)c(NCc2ccccc2)nc1C	MC4R ag barr 8.8 (no result: CFTR F508del cor)
O=C(c1cccc(F)c1)N1CCCCN2[C@H](C1)[C@H](c1ccc(-c3cccnc3)cc1)[C@@H]2CO	none (no result: MC4R ag barr, SMARCA2 act, MC4R antagonist)
CCSc1nnc(N2C(=O)C(O)=C(C(=O)c3ccco3)C2c2cccc(OC)c2)s1 (configuration not stated)	CFTR F508del cor 9.3
Cc1ccc(NC(=O)CCSc2ccccc2)c(C)c1	none (no result: SMARCA2 act, CFTR F508del cor)
COc1ccc(OC)c(NC(=O)c2c(NC(=O)CNCc3ccco3)sc3c2CCC3)c1	MC4R ag barr 9.2 (no result: CFTR F508del cor)
CCNC(=O)[C@@H]1[C@@H](CO)[C@@H]2Cn3c(ccc(-c4ccccc4)c3=O)[C@@H]2N1Cc1ccc2c(c1)OCO2	none (no result: MC4R ag barr, SMARCA2 act, MC4R antagonist)
Cc1ccc(NC(=O)NCc2c(C)nn(C)c2C)cc1Cl	none
O=C(CCN1CCCCC1)NCC[C@@H]1CC[C@@H](NC(=O)C2CCC2)[C@@H](CO)O1	none (no result: MC4R ag barr, SMARCA2 act, MC4R antagonist)
COc1cc(C(=O)Nc2ccc3c(c2)ncn3C)cc(OC)c1OC	CFTR F508del cor 12
Cc1ccc(NS(=O)(=O)c2ccc(-c3cnc(C4CC4)o3)cc2)c(C)c1	none
COCCNc1nc(Nc2ccc(C)cc2C)c2sccc2n1	CFTR F508del cor 10
COc1ccc2c(c1OC)OCC2C (configuration not stated)	CFTR F508del cor 8.1
Cc1ccc(-c2nc3ccccc3o2)cc1NC(=S)NC(=O)c1cccs1	MC4R ag barr 23 (no result: CFTR F508del cor)
Fc1ccccc1/C=N/NC(=S)Nc1ccc(Cl)cc1Cl	CFTR F508del cor 12
